Publication PMC4241170 (ACS Chemical Biology, 2014)

How the values were obtained:
HSP70 = assay: ITC, HSP70 presaturated with PET-16, interaction with PES; format: binding, human; conditions: data not shown
GRP78 (BiP) = conditions: ref [5],[19]; cited from earlier work
GRP75 = conditions: ref [5],[19]; cited from earlier work
[1] = system: nucleotide-free HSP70 protein; assay: ITC, nucleotide-free HSP70; format: binding, human; conditions: compared with ADP-bound form; 42 °C
HSP70 (aa 386-616) = HSP70 (aa 386-616) (Homo sapiens, UniProt P0DMV8); assay: ITC, C-terminal domain of HSP70; format: binding; conditions: Figure 2J
Sequence of HSP70 (aa 386-616) (P0DMV8 386-616): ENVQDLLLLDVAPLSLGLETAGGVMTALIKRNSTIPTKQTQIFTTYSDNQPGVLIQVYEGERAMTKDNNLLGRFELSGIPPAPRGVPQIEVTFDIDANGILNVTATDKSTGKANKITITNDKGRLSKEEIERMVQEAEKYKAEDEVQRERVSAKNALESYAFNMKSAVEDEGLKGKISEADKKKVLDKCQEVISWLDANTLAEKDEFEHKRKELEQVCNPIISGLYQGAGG
How it was run: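 Recombinant HSP70 C-terminal fragment (aa 386–616) titrated against test compound by isothermal titration calorimetry. Kd reported as average and standard deviation of three independent experiments.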

mammalian tumor cells = assay: Viability of mammalian tumor cells; format: cell-based; conditions: TPP moiety alone, Figure 1C
How it was run: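 Human A875 melanoma cells and nontransformed human IMR90 fibroblasts treated for 24 h alongside a DMSO vehicle control. Results are representative of four independent experiments.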

E. coli DH5α = assay: Growth of E. coli at elevated temperature; format: cell-based; conditions: 6 h at 43 °C, 30 μM in Figure 1E
How it was run: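 E. coli DH5α grown with varying concentrations of test compound for 6 h at 43 °C, with a DMSO vehicle control; one comparison used 30 μM. Growth measured in four independent experiments, with s.d. error bars.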

DnaK (aa 389-607) = DnaK (aa 389-607) (Escherichia coli, UniProt P0A6Y8); assay: ITC, DnaK SBD; format: binding, E. coli; conditions: data not shown
Sequence of DnaK (aa 389-607) (P0A6Y8 389-607): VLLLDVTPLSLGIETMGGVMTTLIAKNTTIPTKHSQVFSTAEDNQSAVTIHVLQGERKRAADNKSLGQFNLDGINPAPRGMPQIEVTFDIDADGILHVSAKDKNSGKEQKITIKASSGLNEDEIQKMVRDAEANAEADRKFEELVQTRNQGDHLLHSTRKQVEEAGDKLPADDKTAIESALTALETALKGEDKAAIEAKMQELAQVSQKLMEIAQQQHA

| Molecule | interaction of HSP70 with PES after presaturation with PET-16 (HSP70) | interaction with GRP78 (BiP) (GRP78 (BiP)) | interaction with GRP75 (GRP75) | interaction with nucleotide-free HSP70 (ITC) [1] | binding to HSP70 SBD (ITC) (HSP70 (aa 386-616)) | effect on viability of mammalian tumor cells (mammalian tumor cells) | effect on growth of E. coli (E. coli DH5α) | binding to DnaK SBD (ITC) (DnaK (aa 389-607)) |
| --- | --- | --- | --- | --- | --- | --- | --- | --- |
| NS(=O)(=O)C#Cc1ccccc1 [PES, 2-phenylethynesulfonamide] | impairs the interaction | do not interact | do not interact | comparable affinity |  |  |  |  |
| triphenylphosphine (TPP) bromide |  |  |  |  | does not bind | little discernible effect | did not detect an effect | does not bind |
